This note sets out measurements from ChEMBL document CHEMBL1135529, “New inhibitors of bacterial protein synthesis from a combinatorial library of macrocycles” (J Med Chem, 2002).

Converted amounts (≈) assume the structure as drawn.

Assay type in all cases: functional
The test system of test [1] is Escherichia coli. The test can be described thus: Inhibition of cell free transcription/translation by Escherichia coli s30 bacterial extract. The gist of the method: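 Coupled transcription/translation in E. coli S30 extract with pBest Luc plasmid (0.125 μg/μL stock), S30 premix and complete amino acid mix (1 mM each, 10× stock). 35 min at 37 °C, then luciferase read by luminescence. IC50 = concentration reducing luciferase activity to 50% of control; compounds HPLC-purified before IC50 determination.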

In test [2] the test system is Escherichia coli. The test is described as follows: In vitro minimum inhibition concentration against Escherichia coli KZM120, pump mutant. The gist of the method:
(§1)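 Broth microdilution in duplicate. Overnight culture added to compound in 2.5% DMSO in water; final inoculum about 10²–10³ CFU/well. Growth relative to no-compound control read as A595 after 20–24 h at 37 °C. MIC reported as a range: complete inhibition at the upper concentration, viable cells at the lower. Top concentration 100 μM.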

Test [3] is described as follows: In vitro inhibition of translation in luciferase SP6 control plasmid. In a few lines:
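Luciferase mRNA transcribed from SP6 plasmid with SP6 RNA polymerase, then translated in E. coli S30 extract for linear templates with S30 premix and complete amino acid mix (1 mM each, 10× stock). 90 min at 37 °C; functional luciferase detected by luminescence. IC50 = concentration reducing luciferase activity to 50% of control.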

Test [4] concerns Escherichia coli. The test can be described thus: In vitro minimum inhibition concentration against Escherichia coli Ram195, pump mutant. In a few lines: as §1
Test [5] deals with Escherichia coli. The test is described as follows: In vitro minimum inhibition concentration against Escherichia coli D21f2, LPS mutant; Range is from 25-50. In a few lines:
as §1

The subject of test [6] is Escherichia coli. The test can be described thus: In vitro minimum inhibition concentration against Escherichia coli K-12, wild type. The gist of the method:
as §1

Test [7] concerns Escherichia coli. The test is described as follows: In vitro minimum inhibition concentration against Escherichia coli D21f2, LPS mutant; Range is from 12-25. The gist of the method: as §1
In test [8] the test system is Escherichia coli. The test is described as follows: In vitro minimum inhibition concentration against Escherichia coli Ram195, pump mutant; Range is from 50-100. In a few lines: as §1
Test [9] deals with Escherichia coli. The test is described as follows: In vitro minimum inhibition concentration against Escherichia coli KZM120, pump mutant; Range is from 50-100. In a few lines: as §1
The subject of test [10] is Escherichia coli. The test is described as follows: In vitro minimum inhibition concentration against Escherichia coli K-12, wild type; Range is from 50-100. The gist of the method: as §1
Test [11] deals with Escherichia coli. The test can be described thus: In vitro minimum inhibition concentration against Escherichia coli D21f2, LPS mutant; Range is from 25-50. In a few lines: as §1

One may read the IC50 as the concentration needed to halve the response being measured. Turning to `Cc1nc2ccc(C(=O)Nc3ccc4c(c3)C(=O)NC[C@@H](N)C(=O)N[C@@H](Cc3ccc(N)cc3)C(=O)N[C@@H](CCCN=C(N)N)CO4)cc2nc1C`, the IC50 in the test on Escherichia coli [1] was above 100 µM.

As a reminder, the MIC is the smallest concentration in the dilution series that meets the test's criterion for growth inhibition. Low readings indicate inhibition by little substance, high ones a need for much substance. As for `NC(N)=NCCC[C@H]1COc2ccc(NC(=O)c3ccc4nc(O)c(O)nc4c3)cc2C(=O)NC[C@@H](N)C(=O)N[C@@H](Cc2ccc(O)cc2)C(=O)N1`, the MIC was above 100 µM with Escherichia coli [2], above 100 µM against Escherichia coli [4], 50 µM (≈ 35.7 µg/mL) against Escherichia coli [5] and above 100 µM against Escherichia coli [6]. Moreover, the IC50 in the test with Escherichia coli [1] was 25 µM; in [3], 50 µM.

In the case of `NC(N)=NCCC[C@@H]1COc2ccc(NC(=O)c3ccc4nc(O)c(O)nc4c3)cc2C(=O)NC[C@H](N)C(=O)N[C@H](Cc2ccc(N)cc2)C(=O)N1`, the MIC is above 100 µM against Escherichia coli [2], above 100 µM in the test with Escherichia coli [4], 25 µM (≈ 17.8 µg/mL) in the test on Escherichia coli [7] and above 100 µM in the test on Escherichia coli [6]. Also, the IC50 was found to be 17 µM in the test with Escherichia coli [1] and 25 µM in test [3].

`NC(N)=NCCC[C@H]1COc2ccc(NC(=O)CCCNC(=O)c3ccc4nc(O)c(O)nc4c3)cc2C(=O)NC[C@@H](N)C(=O)N[C@@H](Cc2ccc(N)cc2)C(=O)N1` came in with an IC50 in the test with Escherichia coli [1] of 75 µM.

As to `NC(N)=NCCC[C@H]1COc2ccc(NC(=O)c3ccc4nc(O)c(O)nc4c3)cc2C(=O)NC[C@@H](N)C(=O)N[C@@H](Cc2cccnc2)C(=O)N1`, in the test with Escherichia coli [1], half-maximal inhibition (IC50) was put at 50 µM.

`NCCCC[C@H]1COc2ccc(NC(=O)c3ccc4nc(O)c(O)nc4c3)cc2C(=O)NC[C@@H](N)C(=O)N[C@@H](Cc2ccccc2)C(=O)N1`: the MIC against Escherichia coli [2] is above 100 µM; with Escherichia coli [4] it was above 100 µM; in the test with Escherichia coli [7] it was 25 µM (≈ 16.8 µg/mL); in the test with Escherichia coli [6] it was above 100 µM. Also, the IC50 with Escherichia coli [1] was 40 µM; in test [3] it was 50 µM.

In the case of `NC(N)=NCCC[C@@H]1COc2ccc(NC(=O)c3ccc4nc(O)c(O)nc4c3)cc2C(=O)NC[C@H](N)C(=O)N[C@H](Cc2ccc(O)cc2)C(=O)N1`, the MIC in the test on Escherichia coli [2] was above 100 µM; in the test with Escherichia coli [4], above 100 µM; against Escherichia coli [7] it was 25 µM (≈ 17.9 µg/mL); against Escherichia coli [6] it was above 100 µM. Further, the IC50 was determined as 15 µM with Escherichia coli [1] and 35 µM in test [3].

`NC(N)=NCCC[C@H]1COc2ccc(NC(=O)CCNC(=O)c3ccc4nc(O)c(O)nc4c3)cc2C(=O)NC[C@@H](N)C(=O)N[C@@H](Cc2ccc(N)cc2)C(=O)N1` returned an IC50 in the test on Escherichia coli [1] of 3 µM.

In the test on Escherichia coli [1], `NC(N)=NCCC[C@H]1COc2ccc(NC(=O)c3ccc4ccccc4n3)cc2C(=O)NC[C@@H](N)C(=O)N[C@@H](Cc2ccc(N)cc2)C(=O)N1` yielded an IC50 above 100 µM.

Compound `Cn1c(=O)c(=O)n(C)c2cc(C(=O)Nc3ccc4c(c3)C(=O)NC[C@@H](N)C(=O)N[C@@H](Cc3ccc(N)cc3)C(=O)N[C@@H](CCCN=C(N)N)CO4)ccc21` came in with an IC50 in the test on Escherichia coli [1] above 100 µM.

Take `NC(N)=NCCC[C@H]1COc2ccc(NC(=O)c3ccc4cccnc4c3)cc2C(=O)NC[C@@H](N)C(=O)N[C@@H](Cc2ccc(N)cc2)C(=O)N1`: the IC50 in the test on Escherichia coli [1] is above 100 µM.

In the test on Escherichia coli [1], `NC(N)=NCCC[C@@H]1COc2ccc(NC(=O)c3ccc4nc(O)c(O)nc4c3)cc2C(=O)NC[C@H](N)C(=O)N[C@H](Cc2ccccc2)C(=O)N1` registered an IC50 of 12 µM. Also, the MIC in the test on Escherichia coli [8] worked out at 100 µM (≈ 69.9 µg/mL); against Escherichia coli [9] it was 100 µM (≈ 69.9 µg/mL); in the test with Escherichia coli [10] it was 100 µM (≈ 69.9 µg/mL); with Escherichia coli [5], 50 µM (≈ 34.9 µg/mL).

Regarding `NC[C@H]1O[C@H](O[C@H]2[C@H](O)[C@@H](O[C@H]3O[C@H](CO)[C@@H](O)[C@H](N)[C@H]3O)[C@H](N)C[C@@H]2N)[C@H](O)[C@@H](O)[C@@H]1O` [KANAMYCIN], the IC50 in the test with Escherichia coli [1] came out at 0.04 µM; in test [3] it was 0.08 µM.

Consider `CN(CC(=O)Nc1ccc2c(c1)C(=O)NC[C@@H](N)C(=O)N[C@@H](Cc1ccc(N)cc1)C(=O)N[C@@H](CCCN=C(N)N)CO2)C(=O)c1ccc2nc(O)c(O)nc2c1`, for which the IC50 in the test on Escherichia coli [1] was above 100 µM.

`NC(N)=NCCC[C@H]1COc2ccc(NC(=O)c3cc4nc(O)c(O)nc4cc3[N+](=O)[O-])cc2C(=O)NC[C@@H](N)C(=O)N[C@@H](Cc2ccc(N)cc2)C(=O)N1` registered a 50% inhibitory concentration (IC50) in the test with Escherichia coli [1] above 100 µM.

As to `NC(N)=NCCC[C@H]1COc2ccc(NC(=O)c3ccc4nc(O)c(O)nc4c3)cc2C(=O)NC[C@@H](N)C(=O)N[C@@H](Cc2ccc(N)cc2)C(=O)N1`, the MIC in the test on Escherichia coli [2] is above 100 µM; against Escherichia coli [4], above 100 µM; against Escherichia coli [11] it was 50 µM (≈ 35.7 µg/mL); in the test with Escherichia coli [6] it was above 100 µM. Besides, the concentration for half-maximal inhibition (IC50) was 16 µM in the test with Escherichia coli [1] and 13 µM in test [3].

On to `NC(N)=NCCC[C@H]1COc2ccc(NS(=O)(=O)c3ccc4nc(O)c(O)nc4c3)cc2C(=O)NC[C@@H](N)C(=O)N[C@@H](Cc2ccc(N)cc2)C(=O)N1`, for which the midpoint of inhibition in the test with Escherichia coli [1], the IC50, lay at 62 µM.

As to `NC(N)=NCCC[C@@H]1COc2ccc(NC(=O)c3ccc4nc(O)c(O)nc4c3)cc2C(=O)NC[C@@H](N)C(=O)N[C@H](Cc2cccnc2)C(=O)N1`, 20 µM corresponded to half-maximal inhibition with Escherichia coli [1] (IC50).

The compound `NC(N)=NCCC[C@H]1COc2ccc(NC(=O)CCCCCNC(=O)c3ccc4nc(O)c(O)nc4c3)cc2C(=O)NC[C@@H](N)C(=O)N[C@@H](Cc2ccc(N)cc2)C(=O)N1` yielded an IC50 in the test on Escherichia coli [1] of 33 µM.

As for `Cc1cc2nc(O)c(O)nc2cc1S(=O)(=O)Nc1ccc2c(c1)C(=O)NC[C@@H](N)C(=O)N[C@@H](Cc1ccc(N)cc1)C(=O)N[C@@H](CCCN=C(N)N)CO2`, the IC50 with Escherichia coli [1] worked out at 2 µM.

Turning to `NC(N)=NCCC[C@H]1COc2ccc(NC(=O)CNC(=O)c3ccc4nc(O)c(O)nc4c3)cc2C(=O)NC[C@@H](N)C(=O)N[C@@H](Cc2ccc(N)cc2)C(=O)N1`, the concentration for half-maximal inhibition (IC50) with Escherichia coli [1] was 50 µM.

With `NC(N)=NCCC[C@H]1COc2ccc(NC(=O)c3ccc4ccccc4c3)cc2C(=O)NC[C@@H](N)C(=O)N[C@@H](Cc2ccc(N)cc2)C(=O)N1`, the IC50 with Escherichia coli [1] is above 100 µM.
